The text below walks through data of paper PMC11565791 (bioRxiv, 2025).

Data set [1] deals with H3K9me3 peptide (fluoresceinated H3 1-20). The following applies: H3K9me3 vs H3K9me0 peptide; ref Canzio et al. 2011; cited from earlier work.
For data set [2], the system named is H3Kc9me3 mononucleosomes. The experiment in a line: Fluorescence polarization, H3Kc9me3. Type of data set: binding.
Data set [3] concerns H3K9 methylation states. The note with it: faster than H3K9me2 to me3; ref Al-Sady et al. 2013; cited from earlier work.
The test system of data set [4] is genomic loci. Kind of data set: anti-pS18-pS24 ChIP-seq. Type of data set: cell-based, S. pombe. The following applies: wildtype; SFigure 8F. Summed up: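 FLAG ChIP: strains express FLAG-tagged Swi6 variants; IP with M2 anti-FLAG. pS18-pS24 ChIP: untagged strains; IP with anti-pS18-pS24 antibody; lysis buffer also contains 0.1 mM orthovanadate and 60 mM β-glycerophosphate. Both: grown to saturation in YES at 32°C, then 2 h at 18°C. 600×10^6 cells fixed with 1.5 mM EGS (30 min), then 1% formaldehyde (30 min). Drosophila spike-in added; three technical replicates; spike-in-adjusted cpm.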

Data set [5] deals with Clr4 (H3K9me2 mononucleosome substrate). Kind of data set: Single turnover H3K9me2 to H3K9me3 conversion by Clr4. The following applies: 5 μM Clr4, 1 mM SAM, 500 nM H3K9me2 nucleosomes, 25°C. Type of data set: biochemical, S. pombe. Summed up:
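Purified Clr4 (5 μM) was preincubated for 5 min at 25°C with 1 mM SAM and varying Swi6 concentrations (unphosphorylated or phosphorylated). Reactions were started by adding commercial H3K9me2 nucleosomes to 500 nM. Timepoints were stopped by boiling in Laemmli buffer, run on 18% SDS-PAGE and blotted for H3K9me3 and H4. Signals were quantified against H3K9me3 nucleosome standard curves and fitted to a single exponential rise.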

The subject of data set [6] is H3K9me0 mononucleosomes. The experiment in a line: Fluorescence polarization, H3K9me0 mononucleosome. The class given is binding. The following applies: Figure 7C, SFigure 10D. Summed up:
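Reconstituted H3K9me0 mononucleosomes on fluorescein-labelled 601 DNA were fixed at 25 nM. Purified Swi6, either unphosphorylated or co-expressed with casein kinase II catalytic subunits, was titrated at 0–200 μM. Fluorescence polarization was read at ex 485 / em 528 nm and fitted to a Kd equation.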

For data set [7], the system named is Swi6 oligomerization. The experiment in a line: Glutaraldehyde crosslinking western, oligomerization. Type of data set: biochemical. The note with it: 0.01% glutaraldehyde, 2 h, room temperature; compared to pSwi6; Figure 7B. Put shortly: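 Purified Swi6 in storage buffer (25 mM HEPES pH 7.5, 100 mM KCl, 10% glycerol, 10 mM βME) was tested at various protein concentrations. It was crosslinked with 0.01% glutaraldehyde for 2 h at room temperature, then quenched with 50 mM Tris pH 7.4. Samples were diluted to 4.2 μM, run on 4–12% Tris-glycine gradient gels and analysed by western blot with fluorescent detection.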

Consider “unpSwi6: recombinant Swi6 expressed in E. coli without CKII, His tag removed by TEV”, for which the “specificity for H3K9me3 peptide, previously reported” value in data set [1] is reported as ~ 130 X. Further, in data set [2] (H3Kc9me3 vs H3K9me0 nucleosomes), the “specificity for H3K9me3 mark on nucleosomes” value is recorded as 19.4 X. For the same molecule, the “tighter binding to H3Kc9me3 nucleosome than to H3K9me3 peptide” value in data set [2] (Kd nucleosome vs Kd tail peptide) is on record as 68 X.
Regarding Clr4: H3K9 methylase of S. pombe, in data set [3], the “rate of H3K9me0 to me1 and me1 to me2 conversion relative to me2 to me3” value is on record as 10 X.
Regarding “FLAG-Swi6: 3XFLAG tagged wildtype Swi6 at endogenous locus”, the “pS18-pS24 pool versus overall FLAG-Swi6 accumulation” value in data set [4] is “no significant differences in accumulation between the overall Swi6 pool and the pS18-pS24 pool”.

B1: pSwi6^S18/24A: phospho-mutant protein, S18 and S24 mutated to alanines, co-expressed with CKII (protein)
chain: MKKGGVRSYRRSSTSKRAVIDDDAEPELPSMTKEAIASHKADSGSSDNEVESDHESKSSSKKLKENAKEEEGGEEEEEDEYVVEKVLKHRMARKGGGYEYLLKWEGYDDPSDNTWSSEADCSGCKQLIEAYWNEHGGRPEPSKRKRTARPKKPEAKEPSPKSRKTDEDKHDKDSNEKIEDVNEKTIKFADKSQEEFNENGPPSGQPNGHIESDNESKSPSQKESNESEDIQIAETPSNVTPKKKPSPEVPKLPDNRELTVKQVENYDSWEDLVSSIDTIERKDDGTLEIYLTWKNGAISHHPSTITNKKCPQKMLQFYESHLTFRENE
modifications: left off: 6xHis, N-terminal, cleaved
Take B1: the “effect on conversion of H3K9me2 to H3K9me3 by Clr4” value in data set [5] was “decrease in tri-methylation”. In addition, the “increase in affinity towards H3K9me0 nucleosome versus pSwi6” value in data set [6] came to 4.5 X. In addition, the “propensity to oligomerize” value in data set [7] is listed as “strongly decreased propensity to oligomerize”. Moreover, in data set [2] (Figure 7C, SFigure 10D), the “increase in affinity towards H3Kc9me3 nucleosome versus pSwi6” value is on record as 2.6 X.
